A selection: hits, their analogues and other compounds. The true share with any hit is near 2.3%.
TRPC4 potent – positive allosteric modulators of TRPC4, primary screen, cell-based, mouse TRPC4beta, HEK293 mu-opioid, Fluo-4 calcium; Short transient receptor potential channel 4 (Mus musculus), Q9QUQ5; DAMGO EC20, Fluo-4 Ca2+ flux; hits give high values; B-score at 10 µM; actives 0.42% (n = 310,000); AID 2227, 2009;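 active means B-score of calcium response area above 5 SD of library B-scores, with initial fluorescence ratio within 5 SD of library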
TRPC4 block – inhibitors of mouse TRPC4 channel, primary screen, Fluo4 calcium, HEK293 TRPC4beta/mu-opioid cells. B-score at 10 µM. actives 0.39% (n = 300,000). DAMGO-evoked Fluo4 calcium flux; hits give low values. AID 2247, 2010;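 active means B-score over 3 SD under the library average, no early fluorescence shift, positive overall ratio signal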
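Material: HEK293 cells with stable TRPC4beta plus mu-opioid receptor expression / Probe or stimulus: DAMGO in two steps, submaximal then maximal / Compound: single concentration per test compound / Technique: kinetic Fluo4 fluorescence imaging of calcium influx / Read-out: per-well B score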
TRPC4 act – activators of mouse TRPC4 channel, primary screen, Fluo4 calcium, HEK293 TRPC4beta/mu-opioid cells; Short transient receptor potential channel 4 (Mus musculus), Q9QUQ5; Fluo4 calcium fluorescence; hits give high values; B-score at 10 µM; actives 0.49% (n = 310,000); AID 2237, 2010;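 active means B-score above 5 SD of library B-scores, and initial fluorescence ratio not above library mean plus 5 SD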;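 further: positive B-score marks a calcium rise read as TRPC4 activation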
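Assay system – TRPC4beta and mu-opioid receptor HEK293 stable cells · Measured by – Fluo4 fluorescence, kinetic · Schedule – dye loading 45 min room temperature, 110 s kinetic read · Read-out – B-scored integrated calcium fluorescence ratio · Controls – buffer and maximal DAMGO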
TRPC6 inh – mouse TRPC6 channel inhibitors, primary screen, cell-based, HEK293, membrane potential dye. B-score at 10 µM. AID 2553, 2010. Short transient receptor potential channel 6 (Mus musculus), Q61143. ACh-evoked depolarization; hits give low values. actives 1.1% (n = 310,000);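 active means B-score under library mean minus 3 SD, initial fluorescence not abnormally high, positive integrated signal ratio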;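 further: B-score derived from integrated fluorescence ratio over the kinetic read; more negative B-score means stronger inhibition of depolarization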
TRPC6 activator – mouse TRPC6 channel activators, primary screen, cell-based, HEK293, membrane potential dye; B-score at 10 µM; AID 2550, 2010; HEK293-TRPC6 membrane potential dye fluorescence; hits give high values; actives 0.13% (n = 310,000);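 active means B-score of the integrated fluorescence ratio above library mean plus 3 SD, and starting fluorescence ratio within library mean plus 5 SD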;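 further: higher score means more depolarization so channel activation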
TRPC4 spec 2 – second check of whether TRPC6 inhibitors also affect mouse TRPC4. actives 42% (n = 920). HEK293 TRPC4/MOR, membrane potential dye fluorescence; channel activated by saturating DAMGO dose. inhibition, % at 10 µM. shares compounds with TRPC6 inh;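 active means compounds whose fluorescence signal differed from control wells by over 3 SD, either direction, in both duplicate plates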
TRPC4 spec – mouse TRPC4 modulation by TRPC6 hits, confirmation, selectivity assay for TRPC6 inhibitor project, cell-based, HEK293 TRPC4/mu-opioid, membrane potential dye; shares compounds with TRPC6 inh; membrane potential fluorescence; activity change, negative = inhibition, % at 10 µM; actives 61% (n = 920); AID 2777, 2010;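 active means rise or fall in signal beyond 3 SD of buffer-only wells in both replicate plates, either sign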;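 further: integrated kinetic ratio of fluorescence range over baseline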
HEK293 MPD ctr 2-1 – nonspecific membrane potential effects, parental HEK293, confirmation, counter-screen for TRPC6 inhibitor project, cell-based, second counter screen; shares compounds with TRPC6 inh; parental HEK293 membrane potential dye fluorescence; maximal acetylcholine challenge after compound addition; signal change vs control, % at 10 µM; actives 31% (n = 920); AID 2779, 2010;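 active means membrane potential signal moving either way by over 3 SD of the maximum-effect control, in both duplicate plates, meaning non-specific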
HEK293 MPD ctr-1 – membrane potential modulation in parental HEK293, confirmation, counter-screen for TRPC6 inhibitor project, cell-based | parental HEK293 membrane potential dye fluorescence | AID 2780, 2010 | membrane potential signal change, % at 10 µM | shares compounds with TRPC6 inh | actives 60% (n = 920);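 active means membrane potential signal shifting up or down by more than 3 SD of buffer-only wells, on both duplicate plates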
HEK293 MPD ctr-2 – parental HEK293 membrane potential modulation, confirmation, counter-screen for TRPC6 modulator project, cell-based; AID 488924, 2010; shares compounds with TRPC6 inh; membrane potential dye fluorescence; actives 51% (n = 2,400); membrane potential signal change, % at 10 µM;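 active means membrane potential signal moves up or down beyond 5 SD from buffer-only wells, on both duplicate plates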
HEK293 MPD ctr 2-2 – second counter-screen for TRPC6 modulators: effect in parental HEK293 cells; shares compounds with TRPC6 inh; membrane potential dye fluorescence; after compound, maximal acetylcholine stimulation; inhibition, % at 10 µM; actives 14% (n = 2,400);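 active means membrane potential signal drops by more than 5 SD from the mean control signal, in both duplicate plates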
TRPC4/MOR mod – TRPC4 modulation by TRPC6 hit compounds, confirmation, selectivity assay for TRPC6 modulator project, cell-based, HEK293 TRPC4/mu-opioid, membrane potential dye, mouse. shares compounds with TRPC6 inh. membrane potential fluorescence. percent change from control (negative = decrease, positive = increase), % at 10 µM. actives 69% (n = 2,400). AID 488927, 2010;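 active means membrane potential signal moved up or down beyond 5 SD of buffer control wells, in both duplicate plates, actives on both sides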
TRPC4 ctr inh 2 – second selectivity test of TRPC6 modulators against mouse TRPC4. shares compounds with TRPC6 inh. HEK293 TRPC4/mu-opioid, membrane potential dye fluorescence; stimulated with maximal-effect DAMGO. inhibition, % at 10 µM. actives 55% (n = 2,400). AID 488928;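 active means drop in membrane potential signal beyond 5 SD of the control wells in both duplicate plates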;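 further: TRPC4 counter screen for TRPC6 hits run under conditions tuned for TRPC6 not TRPC4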
TRPC6 block conf – mouse TRPC6 channel inhibitors, confirmation, HEK293 cells, membrane potential dye, duplicate; shares compounds with TRPC6 inh; ACh-evoked depolarization; actives 43% (n = 3,300); inhibition, % at 10 µM;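 active means fluorescence ratio falls more than 5 SD below the full-stimulation control mean, in both duplicate runs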;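 further: integrated fluorescence ratio of peak minus minimum over baseline after agonist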
TRPC6 act confirm – mouse TRPC6 channel activators, confirmation, HEK293 cells, membrane potential dye, duplicate; HEK293-TRPC6 membrane potential dye fluorescence, FDSS; activation, % at 10 µM; actives 11% (n = 2,800); shares compounds with TRPC6 inh;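 active means ratio signal rise beyond 5 SD above unstimulated control wells' mean, seen in both duplicate runs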
Of the large screens only hits and unclear results are named; the others gave an inactive call (follow-up assays come after a bar, where shown).

Cc1ccc(C(O)(CCN2CCCCC2)c2ccccc2)cc1 (stereo not drawn)	TRPC6 inh -7.1 | TRPC4 spec 2 inactive | TRPC4 spec 14% | HEK293 MPD ctr 2-1 inactive | HEK293 MPD ctr-1 13% | TRPC6 block conf 62%
Cc1ccc(S(=O)(=O)N2CCC(=O)N(CCOC(=O)Nc3ccc(C)c(C)c3)CC2)cc1	TRPC6 inh -6.9 | TRPC4 spec 2 inactive | TRPC4 spec inactive | HEK293 MPD ctr 2-1 inactive | HEK293 MPD ctr-1 inactive | TRPC6 block conf inactive
CC(=O)O[C@]1(C(C)=O)CC[C@H]2[C@@H]3C[C@H](C)C4=CC(=O)CC[C@]4(C)[C@H]3CC[C@@]21C	none
NC(=O)C1(C(N)=O)OC1c1ccc(Cl)c(Cl)c1 (stereo not drawn)	none
CCCCOc1ccc(S(N)(=O)=O)cc1	none
COc1ccc(/C=C2\SC(=S)N(CC3CCCO3)C2=O)cc1 (stereo not drawn)	none
O=C(CN1CCN(C(c2ccccc2)c2ccccc2)CC1)NCc1ccccc1	TRPC6 inh -5.49 | HEK293 MPD ctr-2 inactive | HEK293 MPD ctr 2-2 inactive | TRPC4/MOR mod inactive | TRPC4 ctr inh 2 inactive | TRPC6 block conf inactive | TRPC6 act confirm inactive
COc1ccc2oc(=O)c(C(=O)C[n+]3cccc(C)c3)cc2c1	TRPC6 inh -8.36 | TRPC4 spec 2 inactive | TRPC4 spec -12.2% | HEK293 MPD ctr 2-1 inactive | HEK293 MPD ctr-1 -137.0% | TRPC6 block conf inactive | TRPC6 act confirm inactive
COc1ccc(NC(=O)N2CCCC2C(=O)NC2CCCC2)cc1 (stereo not drawn)	none
Cc1cc(-n2cccn2)ccc1CN1CCN(CC(C)C)C(CCO)C1 (stereo not drawn)	TRPC6 inh -8.3 | TRPC4 spec 2 inactive | TRPC4 spec 4.3% | HEK293 MPD ctr 2-1 26% | HEK293 MPD ctr-1 5.6% | TRPC6 block conf 58% | TRPC6 act confirm inactive
CN(C)S(=O)(=O)c1cccc(NC(=O)CO/N=C(\N)c2ccccc2)c1	none
NC(=O)CCN1CCN(Cc2nc(C(c3ccccc3)c3ccccc3)no2)CC1	TRPC6 inh -7.9 | TRPC4 spec 2 inactive | TRPC4 spec inactive | HEK293 MPD ctr 2-1 inactive | HEK293 MPD ctr-1 inactive | TRPC6 block conf inactive | TRPC6 act confirm inactive
COc1ccc(C(=O)COC(=O)CN2C(=O)c3ccccc3C2=O)c(OC)c1	none
Nc1nc(N2CCCCC2)nc(N2CCCCC2)n1	none
N#CC1=C(N)OC2=C(CC/C2=C\c2ccccc2)C1c1ccccc1 (stereo not drawn)	TRPC4 potent 13, TRPC6 activator 27 | HEK293 MPD ctr-2 576% | HEK293 MPD ctr 2-2 inactive | TRPC4/MOR mod 21% | TRPC4 ctr inh 2 inactive | TRPC6 block conf inactive | TRPC6 act confirm 48%
CCOc1ccc(-c2nc(CSCC(=O)NC3CC3)c(C)o2)cc1	none
CCCC(CCC)C(=O)OC1C[C@H]2CC[C@@H](C1)[N+]2(C)C (stereo partly drawn)	TRPC6 inh -8.7 | TRPC4 spec 2 inactive | TRPC4 spec inactive | HEK293 MPD ctr 2-1 -30% | HEK293 MPD ctr-1 inactive | TRPC6 block conf 94% | TRPC6 act confirm inactive
CN(C)c1ccc(Nc2nc(N)c3ccccc3n2)cc1	TRPC6 inh -7.3 | HEK293 MPD ctr-2 -182% | HEK293 MPD ctr 2-2 90% | TRPC4/MOR mod -45% | TRPC4 ctr inh 2 86% | TRPC6 block conf 84% | TRPC6 act confirm inactive
COCCNCC(=O)N1c2ccccc2Sc2ccccc21	none
CSc1ccc(Cc2ccc(Cl)cc2Cl)nn1	none
CN1CCN(c2nc3c(c(=O)n(C)c(=O)n3C)n2Cc2ccccc2)CC1	none
Clc1ccc(-c2c[n+]3c(n2-c2ccccc2)SCC3)cc1	none
C[N+]1(CCOC(=O)C2(c3ccccc3)CCCC2)CCCCC1	TRPC6 inh -11 | TRPC4 spec 2 inactive | TRPC4 spec inactive | HEK293 MPD ctr 2-1 -16% | HEK293 MPD ctr-1 inactive | TRPC6 block conf 78% | TRPC6 act confirm inactive
CCOC(=O)c1[nH]c(C)c(CC(C)C)c1C	none
COc1ccc2nc(C)cc(Nc3ccc(N4CCN(C)CC4)cc3)c2c1	TRPC6 inh -9.6 | TRPC4 spec 2 57% | TRPC4 spec -24% | HEK293 MPD ctr 2-1 -94% | HEK293 MPD ctr-1 -292% | TRPC6 block conf 86% | TRPC6 act confirm inactive
